{"data": "Measurements from different studies", "note": "Compare with care: the assays were run in different laboratories."}
{"Structure (SMILES)": "CCOC(=O)c1c(NC(=O)CNC(C)C)sc2c1CCCCC2", "species": "male mouse", "sample": "plasma", "route": "intraperitoneal", "dose": "100 mg/kg", "notes": "single dose", "endpoint": "AUC(0-inf)", "result": "19300 ng·h/mL"}
{"Structure (SMILES)": "CC(C)[C@@H](CS(=O)(=O)C(C)C)N1C(=O)[C@@](C)(CC(=O)O)C[C@H](c2cccc(Cl)c2)[C@H]1c1ccc(Cl)cc1", "species": "FVB mouse", "sample": "brain", "route": "intravenous", "dose": "20 mg/kg", "notes": "single dose", "endpoint": "AUC(0-inf)", "result": "172 ng·h/mL"}
{"Structure (SMILES)": "Cc1nc2ccc(OCc3ccc(C(F)(F)F)cc3)cc2[nH]1", "species": "male BALB/c mouse", "sample": "plasma", "route": "oral", "dose": "10 mg/kg", "endpoint": "AUC(0-inf)", "result": "13200 ng·h/mL"}
{"Structure (SMILES)": "CCn1c(=O)c(-c2cc(NC(=O)Nc3ccccc3)c(F)cc2Br)cc2cnc(NC)cc21", "species": "male mouse", "sample": "plasma", "route": "oral", "dose": "15 mg/kg", "notes": "single dose", "endpoint": "AUC", "result": "2310 ng·h/mL"}
{"Structure (SMILES)": "COCC(=O)N1CCc2[nH]c3c(Cl)c(Cl)ccc3c2[C@@H]1C", "species": "C57BL/6 mouse", "sample": "blood", "route": "oral", "dose": "20 mg/kg", "endpoint": "AUC(0-inf)", "result": "8.24 µM·h"}
{"Structure (SMILES)": "CO[C@H]1/C=C/O[C@@]2(C)Oc3c(C)c(O)c4c(c3C2=O)C2=NC3(CCN(CC(C)C)CC3)NC2=C(NC(=O)/C(C)=C\\C=C\\[C@H](C)[C@H](O)[C@@H](C)[C@@H](O)[C@@H](C)[C@H](OC(C)=O)[C@@H]1C)C4=O", "species": "female CD-1 mouse", "sample": "plasma", "route": "intravenous", "dose": "5 mg/kg", "endpoint": "AUC", "result": "8070 ng·h/mL"}
{"Structure (SMILES)": "CN(C)C(=O)c1cc2cnc(Nc3ccc(-c4ccc5c(=O)cc(N6CCOCC6)oc5c4)cc3)nc2n1C1CCCC1", "species": "BALB/c mouse", "sample": "plasma", "route": "oral", "dose": "20 mg/kg", "endpoint": "AUC(0-inf)", "result": "2890 ng·h/mL"}
{"Structure (SMILES)": "COc1cccc2c(N3CCC(CCP(=O)(O)O)CC3)ncnc12", "species": "female C57BL/6 mouse", "sample": "serum", "route": "subcutaneous", "dose": "50 mg/kg", "endpoint": "AUC(0-inf)", "result": "18300 ng·h/mL"}
{"Structure (SMILES)": "O=C1CCC(N2Cc3cc(C4CCN(Cc5ccccc5)CC4)ccc3C2=O)C(=O)N1 (centres unmarked)", "species": "male CD-1 mouse", "sample": "plasma", "route": "oral", "dose": "3 mg/kg", "endpoint": "AUC(0-inf)", "result": "603 ng·h/mL"}
{"Structure (SMILES)": "CCOC(=O)C1=C(CN2CCC[C@@H]2C(=O)Nc2ccc(B(O)O)cc2)NC(c2nccs2)=N[C@H]1c1ccc(F)cc1Br", "species": "CD-1 mouse", "sample": "plasma", "route": "intravenous", "dose": "2 mg/kg", "endpoint": "AUC(0-inf)", "result": "723 ng·h/mL"}
{"Structure (SMILES)": "NCc1cc2c(cc1F)C(=O)N(C1CCC(=O)NC1=O)C2 (centres unmarked)", "species": "male CD-1 mouse", "sample": "plasma", "route": "intravenous", "dose": "1 mg/kg", "endpoint": "AUC(0-inf)", "result": "149 ng·h/mL"}
{"Structure (SMILES)": "OCc1ccc(-c2nn(Cc3ccccc3)c3ccccc23)o1", "species": "male CD-1 mouse", "sample": "plasma", "route": "oral", "dose": "10 mg/kg", "endpoint": "AUC(0-t)", "result": "218 ng·h/mL"}
{"Structure (SMILES)": "OCc1nc2ccc(NCc3ccc(C(F)(F)F)cc3)cc2[nH]1", "species": "male BALB/c mouse", "sample": "plasma", "route": "oral", "dose": "10 mg/kg", "endpoint": "AUC(0-inf)", "result": "2730 ng·h/mL"}
{"Structure (SMILES)": "O=C1CCC(N2Cc3cc(CO)c(F)cc3C2=O)C(=O)N1 (centres unmarked)", "species": "male CD-1 mouse", "sample": "plasma", "route": "intravenous", "dose": "1 mg/kg", "endpoint": "AUC(0-inf)", "result": "316 ng·h/mL"}
